This is an account of results in ChEMBL document CHEMBL1123026, “Preparation and antiarthritic and analgesic activity of 4,5-diaryl-2-(substituted thio)-1H-imidazoles and their sulfoxides and sulfones” (1985).

In general, ED50 refers to the midpoint of the dose-response relation.

Molecules are shown by their SMILES.

Holding throughout (format): functional
For experiment [1], the system named is Mus musculus. The experiment in a line: Effective dose by mouse phenyl-p-benzoquinone writhing (PQW)assay after peroral administration; activity value ranges from (4.8 - 25.4). The settings on record: po. An outline of the steps: (§1)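 Fasted (17-21 h) female white mice, 5-20 per double-blind test, dosed orally with compound suspended in 1% methylcellulose. 0.20 mL aqueous 0.01% phenyl-p-benzoquinone given i.p. 6 min before a 10-min observation for stretching/writhing. ED50 (dose protecting 50% of mice) calculated by the moving-average method.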
For orientation: In writhing tests, fewer writhes than in controls are read as antinociception.

For experiment [2], the system named is Mus musculus. The experiment in a line: Effective dose determined by mouse phenyl-p-benzoquinone writhing (PQW) assay after peroral administration. The conditions noted are these: po. The method in brief: as §1
Experiment [3] relates to Rattus norvegicus. The experiment in a line: Decrease in paw volume by the effect of compound at a dose of 75 mg/kg. The method in brief: (§2)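 Male Lewis rats (130-150 g) got 0.1 mL adjuvant (heat-killed Mycobacterium butyricum, 5 mg/mL in mineral oil) subplantar in the right hind paw and were left 2 weeks. Groups of 10 matched for severity were dosed orally by gavage (PVA-acacia vehicle, 10 mL/kg) for 7 days. Uninjected left hind paw volume was read the next day. % decrease = (arthritic control − treated)/(arthritic − nonarthritic control) × 100; Student's t-test.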

Experiment [4] relates to Mus musculus. Nature of the experiment: Effective dose by mouse phenyl-p-benzoquinone writhing (PQW)assay after peroral administration; activity value ranges from (0.68-2.89). The settings on record: po.
Experiment [5] relates to Rattus norvegicus. Nature of the experiment: Decrease in paw volume was evaluated at dose 9 mg/kg. The method in brief: as §2
In experiment [6] the test system is Mus musculus. The experiment in a line: Effective dose by mouse phenyl-p-benzoquinone writhing (PQW)assay after peroral administration; activity value ranges from (0.09 - 0.86). The conditions noted are these: po.
The subject of experiment [7] is Rattus norvegicus. The experiment in a line: Effective dose determined against rat adjuvant arthritis after peroral administration. The settings on record: po. An outline of the steps:
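Male Lewis rats (130-150 g) given 0.1 mL Mycobacterium butyricum adjuvant (5 mg/mL in mineral oil) s.c. into the right hind paw; arthritis developed for 2 weeks. Groups of 10 matched for severity were dosed orally by gavage in PVA-acacia vehicle (10 mL/kg) for 7 days. Uninjected left paw volume was measured the day after the last dose. Percent decrease was calculated vs arthritic and nonarthritic controls. ED50 was read from a visually fitted semilog dose-response line.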

Experiment [8] deals with Mus musculus. Nature of the experiment: Effective dose by mouse phenyl-p-benzoquinone writhing (PQW)assay after peroral administration; activity value ranges from (18.6-69.6). The conditions noted are these: po. An outline of the steps:
as §1

Experiment [9] relates to Mus musculus. Nature of the experiment: Effective dose by mouse phenyl-p-benzoquinone writhing (PQW)assay after peroral administration; 3.1-14.0. The conditions noted are these: po.
Experiment [10] has as its system Mus musculus. Nature of the experiment: Effective dose by mouse phenyl-p-benzoquinone writhing (PQW)assay after peroral administration; activity value ranges from (4.6 - 21.7). The conditions noted are these: po. The method in brief:
as §1

Experiment [11] deals with Mus musculus. The experiment in a line: Effective dose by mouse phenyl-p-benzoquinone writhing (PQW)assay after peroral administration; activity value ranges from (9.2 - 43.6). The conditions noted are these: po. An outline of the steps: as §1
For experiment [12], the system named is Mus musculus. Nature of the experiment: Effective dose by mouse phenyl-p-benzoquinone writhing (PQW)assay after peroral administration; activity value ranges from (2.5 - 8.9). The conditions noted are these: po. The method in brief:
as §1

Experiment [13] relates to Rattus norvegicus. The experiment in a line: Decrease in paw volume by the effect of compound at a dose 100 mg/kg. An outline of the steps: as §2
For experiment [14], the system named is Mus musculus. Nature of the experiment: Effective dose by mouse phenyl-p-benzoquinone writhing (PQW)assay after peroral administration; activity value ranges from (0.37-1.22). The conditions noted are these: po.
The subject of experiment [15] is Mus musculus. Nature of the experiment: Effective dose by mouse phenyl-p-benzoquinone writhing (PQW)assay after peroral administration; activity value ranges from (20.0-101.0). The conditions noted are these: po. An outline of the steps: as §1
Experiment [16] deals with Mus musculus. The experiment in a line: Effective dose by mouse phenyl-p-benzoquinone writhing (PQW)assay after peroral administration; activity value ranges from (57.4 - 203.2). The conditions noted are these: po. An outline of the steps: as §1
The test system of experiment [17] is Mus musculus. Nature of the experiment: Effective dose by mouse phenyl-p-benzoquinone writhing (PQW)assay after peroral administration; activity value ranges from (0.66-2.55). The settings on record: po.
Experiment [18] deals with Mus musculus. The experiment in a line: Effective dose by mouse phenyl-p-benzoquinone writhing (PQW)assay after peroral administration; activity value ranges from (8.8-36.8). The conditions noted are these: po. An outline of the steps:
as §1

The test system of experiment [19] is Mus musculus. Nature of the experiment: Effective dose by mouse phenyl-p-benzoquinone writhing (PQW)assay after peroral administration; 4.5-25.9. The settings on record: po.
Experiment [20] has as its system Rattus norvegicus. The experiment in a line: Decrease in paw volume was evaluated at dose 1 mg/kg. The method in brief: as §2
Experiment [21] has as its system Mus musculus. The experiment in a line: Effective dose by mouse phenyl-p-benzoquinone writhing (PQW)assay after peroral administration; 11.4-59.4. The conditions noted are these: po.
The test system of experiment [22] is Mus musculus. The experiment in a line: Effective dose by mouse phenyl-p-benzoquinone writhing (PQW)assay after peroral administration; highest dose was tested. The settings on record: po. An outline of the steps:
as §1

With `Cc1ccc(-c2nc(S(=O)(=O)C(F)(F)C(F)F)[nH]c2-c2ccc(C)cc2)cc1`, the median effective dose (ED50) in the experiment with Mus musculus [1] was determined as 11 mg/kg.
In turn, `C[S+]([O-])c1nc(-c2cccc(Cl)c2)c(-c2ccccc2)[nH]1` (configuration not stated) came in with an ED50 in the experiment with Mus musculus [2] of more than 130 mg/kg. Besides, in the experiment on Rattus norvegicus [3], the Decrease was found to be 77%.
As for `O=S(=O)(c1nc(-c2ccc(F)cc2)c(-c2ccc(F)cc2)[nH]1)C(F)F`, in the experiment with Mus musculus [4], the ED50 came out at 1.4 mg/kg.
`CSc1nc(-c2ccc(C(F)(F)F)cc2)c(-c2ccccc2)[nH]1` had an ED50 with Mus musculus [2] of more than 130 mg/kg. For the same compound, in the experiment on Rattus norvegicus [5], the Decrease was 41%.
Take `COc1ccc(-c2[nH]c(S(=O)(=O)C(F)(F)C(F)F)nc2-c2ccc(F)cc2)cc1`: the ED50 in the experiment with Mus musculus [6] turned out to be 0.28 mg/kg; with Rattus norvegicus [7], 1.7 mg/kg.
As for `CC[S+]([O-])c1nc(-c2ccc(OC)cc2)c(-c2ccc(OC)cc2)[nH]1` (configuration not stated), it took a dose of 36 mg/kg to reach the 50% effect level in the experiment on Mus musculus [8] (ED50).
`O=S(=O)(c1nc(-c2ccccc2)c(-c2ccccc2)[nH]1)C(F)(F)C(F)Br` (configuration not stated): in the experiment with Mus musculus [9], the 50% effect level (ED50) was put at a dose of 6.6 mg/kg.
In the case of `CCS(=O)(=O)c1nc(-c2ccc(OC)cc2)c(-c2ccc(OC)cc2)[nH]1`, the ED50 was found to be 10 mg/kg in the experiment with Mus musculus [10] and 6 mg/kg in the experiment with Rattus norvegicus [7].
The compound `O=S(=O)(CC(F)(F)F)c1nc(-c2ccc(F)cc2)c(-c2ccc(F)cc2)[nH]1` displayed an ED50 with Mus musculus [11] of 20 mg/kg.
With `[O-][S+](c1nc(-c2ccccc2)c(-c2ccccc2)[nH]1)C(F)(F)C(F)F` (configuration not stated), it took a dose of 4.7 mg/kg to reach the 50% effect level with Mus musculus [12] (ED50).
`CS(=O)(=O)c1nc(-c2cccc(F)c2)c(-c2ccccc2)[nH]1` showed an ED50 in the experiment on Mus musculus [2] of more than 130 mg/kg. In the experiment on Rattus norvegicus [3], the Decrease is 32%.
On to `C[S+]([O-])c1nc(-c2ccccc2)c(-c2ccccc2)[nH]1` (configuration not stated), for which the ED50 in the experiment on Mus musculus [2] was more than 100 mg/kg. In addition, the Decrease with Rattus norvegicus [13] came to 33%.
As to `O=S(=O)(c1nc(-c2ccc(F)cc2)c(-c2ccc(F)cc2)[nH]1)C(F)(F)C(F)F` [TIFLAMIZOLE], the ED50 in the experiment with Mus musculus [14] was found to be 0.67 mg/kg.
As for `O=S(=O)(c1nc(-c2ccc(Cl)cc2)c(-c2ccc(C(F)(F)F)cc2)[nH]1)C(F)(F)C(F)F`, in the experiment with Mus musculus [15], the 50% effect level (ED50) was put at a dose of 45 mg/kg.
Consider `CS(=O)(=O)c1nc(-c2ccccc2Cl)c(-c2ccccc2Cl)[nH]1`, for which the ED50 with Mus musculus [16] is 108 mg/kg; in the experiment on Rattus norvegicus [7], more than 50 mg/kg.
As to `[O-][S+](c1nc(-c2ccc(Cl)cc2)c(-c2ccc(Cl)cc2)[nH]1)C(F)F` (configuration not stated), in the experiment with Mus musculus [17], the ED50 stood at 1.3 mg/kg.
`O=S(=O)(c1nc(-c2ccc(F)cc2)c(-c2ccc(C(F)(F)F)cc2)[nH]1)C(F)(F)C(F)F`: the ED50 with Mus musculus [18] is 18 mg/kg; in the experiment on Rattus norvegicus [7], more than 1 mg/kg.
As to `CSc1nc(-c2ccc(C(F)(F)F)cc2)c(-c2ccc(C(F)(F)F)cc2)[nH]1`, the ED50 in the experiment on Mus musculus [2] is more than 130 mg/kg. Further, the Decrease in the experiment on Rattus norvegicus [5] amounted to 29%.
As for `COc1ccc(-c2nc(S(=O)(=O)C(F)(F)C(Br)Br)[nH]c2-c2ccc(OC)cc2)cc1`, the figures for the ED50 in the experiment on Mus musculus [19] and with Rattus norvegicus [7] were 10.8 mg/kg and more than 9 mg/kg, respectively.
Regarding `FC(F)(F)Sc1nc(-c2ccccc2)c(-c2ccccc2)[nH]1`, the ED50 in the experiment with Mus musculus [2] was more than 130 mg/kg. In the experiment on Rattus norvegicus [20], this compound showed a Decrease of 27%.
The matching figures for `FC(F)C(F)(F)Sc1nc(-c2ccc(Cl)cc2)c(-c2ccc(C(F)(F)F)cc2)[nH]1`: more than 130 mg/kg and 35%.
In the case of `C=CCSc1nc(-c2ccc(OC)cc2)c(-c2ccc(OC)cc2)[nH]1`, the ED50 with Mus musculus [21] amounted to 26 mg/kg; in the experiment on Rattus norvegicus [7], 20 mg/kg.
As to `CS(=O)(=O)c1nc(-c2ccc(F)cc2)c(-c2ccccc2)[nH]1`, the results for the ED50 with Mus musculus [22] and in the experiment on Rattus norvegicus [7] were 135 mg/kg and more than 9 mg/kg, respectively.
